Screens deposited in PubChem by several laboratories.
In the library only some 3.8% were active in any assay of this set; here they are far more common.
Granule exo inh – LAMP-1 surface exposure blockers, TALL-104 cells – cell-based, flow cytometry, MLPCN library, primary screen. 360,000 compounds, 0.66% hits. inhibition, % at 10 µM. TALL-104 LAMP-1 surface exposure; cells stimulated with thapsigargin and PMA. AID 651702, 2012;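 active = inhibition above about 55%, limit read from the data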
MPTP block – mitochondrial permeability transition pore inhibitors, primary screen, biochemical, isolated mouse mitochondria, absorbance; Ca2+ swelling absorbance, 30 min; inhibition, % at 10 µM; 360,000 compounds, 1.4% hits; AID 602449, 2012;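 active = inhibition of 50% or more, scaled per plate between neutral and stimulator controls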
V-ATPase pH – regulators of yeast V-ATPase proton pumping, primary screen, pHLuorin cytosolic pH fluorescence; response, % at 10 µM; S. cerevisiae; 350,000 compounds, 0.37% hits; in the data active = response mostly above about 7.3%, no sharp cut-off; inactive = mostly below about 5.4%; note: actives read high
T cell modulator – modulators of CD8 T cell-vesicle binding, primary screen, mouse 2C CD8+ T cells, flow cytometry; 2C CD8+ T cell-vesicle binding; active compounds read low; response (vesicle binding), % at 7 µM; AID 2052, 2009; 330,000 compounds, 0.068% hits;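 active = response, share of CD8 T cells binding vesicles, and their 90th percentile fluorescence all below set limits, cut at about 80% in these data, passing the limit was not always enough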;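 note: values below 100% mean blocked vesicle binding to the CD8+ T cells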
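Test system: purified 2C TCR transgenic mouse naive CD8+ T cells. Probe or stimulus: QL9-peptide-loaded Drosophila micro-vesicles bearing Ld, ICAM-1 and B7-1. Incubation: binding step 1.5 h, 37 °C, antibody labelling 20 min, ice. Measured by: flow cytometry of vesicle-bound cells.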
rCAG binder – binders of r(CAG) RNA repeats, primary screen, biochemical, fluorescence; r(CAG) RNA repeat, TO-PRO-1 dye displacement fluorescence; AID 651821, 2012; inhibition, % at 3 µM; 370,000 compounds, 1.3% hits;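 active = inhibition above the plate cutoff, the mean of all test compounds on that plate plus 3 SD, cut at about 35% in these data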;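 note: higher means more dye released from RNA so lower well fluorescence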
Beta2AR agonist – beta2AR agonists driving receptor internalization, primary screen, cell-based, FAP fluorogen, flow cytometry; response, % (concentration not given with the values); Am2.2-beta2AR cells; 340,000 compounds, 0.43% hits;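 active = response above a set limit, near 3 SD of response in nonfluorescent compounds, cut at about 42% in these data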
Target sequence (P07550 whole entry, looked up): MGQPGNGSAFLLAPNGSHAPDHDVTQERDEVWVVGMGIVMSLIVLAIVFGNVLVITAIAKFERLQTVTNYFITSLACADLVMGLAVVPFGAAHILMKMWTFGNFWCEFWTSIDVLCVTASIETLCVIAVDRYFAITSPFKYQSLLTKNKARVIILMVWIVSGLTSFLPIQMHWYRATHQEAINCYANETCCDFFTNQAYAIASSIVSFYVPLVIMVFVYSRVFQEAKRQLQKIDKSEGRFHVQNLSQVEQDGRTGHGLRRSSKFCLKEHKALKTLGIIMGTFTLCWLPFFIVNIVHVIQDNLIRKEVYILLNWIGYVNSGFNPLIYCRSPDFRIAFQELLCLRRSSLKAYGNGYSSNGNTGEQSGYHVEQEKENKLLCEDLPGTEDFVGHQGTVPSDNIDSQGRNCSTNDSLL
Exocytosis CP01 – inhibitors of lytic granule exocytosis, confirmation, TALL-104 cells, flow cytometry, Cherry Pick01 | shares compounds with Granule exo inh | LAMP-1 externalization; stimulated with PMA plus thapsigargin | inhibition, % at 10 µM | 1,500 compounds, 11% hits | AID 651954, 2012; in the data active = inhibition above about 60%
Numbers stand for hits; - = inactive; . = no result shown.

SMILES	Granule exo inh	MPTP block	V-ATPase pH	T cell modulator	rCAG binder	Beta2AR agonist	Exocytosis CP01
Cc1nnc(C)n1/N=C/c1ccc(-c2ccccc2Cl)o1	-	-	-	-	-	-	.
COc1ccccc1N1CCN(N=Cc2ccccc2Br)CC1	.	.	.	.	-	.	.
OCCN1CCN(c2cc(-c3ccc4ccccc4c3)nc3ccnn23)CC1	59	-	.	.	-	.	-
COc1ccc(-c2cc(C(=O)NN=Cc3ccccc3[N+](=O)[O-])[nH]n2)cc1	.	.	.	.	-	.	.
CC(=O)c1cc(-c2ccccc2)n(CC(=O)NCc2ccc(F)cc2)c1C	.	.	.	.	-	.	.
O=C(Nc1cccc(Cl)c1)c1ccc2c(c1)OCCO2	61	-	-	-	-	-	-
COc1ccc(Nc2nc(N3CCN(S(=O)(=O)N(C)C)CC3)nc3ccccc23)cc1	81.2	-	-	-	-	-	-
O=C(c1ccccc1OCc1ccccc1)N(Cc1ccccn1)CC1CCCO1 (configuration not stated)	.	.	.	.	-	.	.
N#Cc1nc(-c2ccc(OCc3ccccc3)cc2)oc1NCCCn1ccnc1	81	-	-	-	-	-	-
CCOC(=O)c1cnc2ccc(OCC)cc2c1N(C)Cc1ccccc1	102	-	-	-	-	-	79
C=CCN1C(=O)C(CC(=O)Nc2ccc(OCCC)cc2)N(CCCN2CCN(Cc3ccccc3)CC2)C1=S (configuration not stated)	58.4	-	-	-	-	-	-
COc1ccc(C(C)(C)C)cc1NS(=O)(=O)c1cccc2cccnc12	59	-	-	-	-	-	-
COc1ccc(OC)c(Nc2nc(-c3ccncc3)nc3ccccc23)c1	83.2	-	-	-	-	-	-
C#CCN(Cc1cccc(F)c1)C(=O)c1nnc2c3cc(F)ccc3n(S(=O)(=O)c3ccc(OC)cc3)c2n1	.	.	.	.	-	.	.
CC(C)C[C@H]1COc2cccc(N3CCSCC3)c2S(=O)(=O)N1C	.	.	.	.	-	.	.
CCCN1C(=O)c2n[nH]c(C)c2C1c1ccc(Br)cc1 (configuration not stated)	.	.	.	.	-	.	.
CCCN(S(=O)(=O)c1ccccc1F)S(=O)(=O)c1ccccc1Br	57.2	-	-	-	-	-	-
O=C1NC(=O)C2(CCc3ccccc32)N1 (configuration not stated)	-	-	-	-	-	-	.
Cc1occc1-c1nnc(SCC(=O)NC(C)(C)C)n1CC(C)C	-	-	-	-	-	-	.
COC(=O)[C@]12C[C@H](CC(=O)N3CCCC3)C(=O)N(Cc3ccc4c(c3)OCO4)C1=C[C@H](C(C)C)O[C@@H]2C1CC1	.	.	.	.	-	.	.
COC[C@H]1CCCN1c1ccc2c(c1)O[C@H](C)CCN(C1CC1)S2(=O)=O	.	.	.	.	-	.	.
CCOC(=O)CN1C(=O)/C(=C/c2ccccc2Br)Oc2ccccc21	-	-	-	-	-	-	.
CCn1c(=O)c2cc(C(=O)NCCC(C)C)sc2c2ccccc21	71	-	-	-	-	-	-
NS(=O)(=O)c1cccc(NC(=O)c2cc(=O)c3ccccc3o2)c1	-	-	-	-	-	-	.
FC(F)(F)c1ccccc1C(C#Cc1ccccc1)NCc1ccc2c(c1)OCO2 (configuration not stated)	.	.	.	.	-	.	.
SMILES	Granule exo inh	MPTP block	V-ATPase pH	T cell modulator	rCAG binder	Beta2AR agonist	Exocytosis CP01
Cc1ccc(NC(=S)NNC(=O)c2ccccc2OC(F)F)cc1	-	-	-	-	-	-	.
CN(C)[C@H]1CCN(c2ccc3c(c2)OCCCN(C2CC2)S3(=O)=O)C1	.	.	.	.	-	.	.
COc1cccc(CN(C)C(c2ccccc2)c2ccccc2)c1OC	88.8	-	-	-	-	-	-
CN(C)CCCN1C(=O)c2cccc3c([N+](=O)[O-])ccc(c23)C1=O	57.0	-	-	-	-	-	-
COC(=O)[C@]12C[C@H](CC(=O)N3CCOCC3)C(=O)N(Cc3cccc4ccccc34)C1=C[C@H](C1CCCC1)O[C@@H]2C	.	.	.	.	-	.	.
C=C1CC2(OC1=O)c1ccccc1CCc1ccccc12	90.2	-	-	.	-	-	-
CCc1cccc(C)c1NC(=O)c1cccc(N(C)C)c1	70	-	-	-	-	-	-
CC(=O)Oc1cccc(NC(=O)c2cccc(C(=O)Nc3cccc(OC(C)=O)c3)c2)c1	63.8	-	-	-	-	-	-
Nc1ccc(-c2nc3ccc([N+](=O)[O-])cc3[nH]2)cc1	-	-	-	-	-	-	.
COc1ccc(CN2CCc3c([nH]c4ccccc34)C2)c(OC)c1C	56	-	-	-	-	-	-
COc1ccc(S(=O)(=O)N2CC(C(=O)O)Oc3ccc(Cl)cc32)cc1 (configuration not stated)	-	-	-	-	-	-	.
CCC1CCC(N2CCN(c3ccc([N+](=O)[O-])cc3)CC2)CC1 (configuration not stated)	74	-	-	-	-	-	-
COCCNC(=S)N(CCc1c(C)[nH]c2ccc(Cl)cc12)Cc1cccs1	104	-	-	-	-	-	-
NC(=O)CC(NC(=O)Cc1cccc2ccccc12)c1ccc(N2CCC(Cc3ccccc3)CC2)c([N+](=O)[O-])c1 (configuration not stated)	60	-	-	-	-	-	-
Cc1cc(NCCCOC(C)C)n2c(nc3ccccc32)c1C#N	61.8	-	-	-	-	-	-
CCOc1ccc(S(=O)(=O)Nc2cccc(C(=O)N3CCN(c4ccccn4)CC3)c2)cc1	55.5	-	-	.	-	.	-
CCCN(CC(=O)Nc1ccccc1OC)C(C)C(=O)NC(C)CCc1ccccc1 (configuration not stated)	70	-	-	-	-	-	-
Fc1ccc(CNCCC(Cc2ccccc2)c2ccco2)cc1 (configuration not stated)	78	-	-	-	-	-	-
c1ccc(C(NCCNC(c2ccccc2)c2ccccc2)c2ccccc2)cc1	80.2	-	-	-	-	-	-
CCS(=O)(=O)C1=NN2C(=N)/C(=C\c3ccc(OC(=O)c4ccco4)c(Br)c3)C(=O)N=C2S1	.	.	.	-	.	.	.
COCc1cc(C)nc(SCc2ccc(Cl)cc2)c1C#N	69.2	-	-	-	-	-	-
COc1cc2c(cc1OC)C(CCc1ccccc1)=NCC2	62.7	-	-	-	-	-	-
Cc1ccc(NC(=O)N2CCC(N(C)CCC(C)C)CC2)cc1F	.	.	.	.	-	.	.
COC(=O)[C@]12CCCCC=C1N(Cc1ccc(OC)cc1)C(=O)[C@@H]2CC(=O)N1CCN(C(=O)c2ccco2)CC1	.	.	.	.	-	.	.
CN(C(=O)c1cccc(NC(=O)Cc2ccc(NC(=O)C3CCN(C(=O)C4CCC4)CC3)cc2)c1)C1CCCCC1	58.4	-	-	.	-	-	-
c1ccc2c(c1)CCN(Cc1nnnn1Cc1ccc3c(c1)OCO3)C2	-	-	-	-	-	-	.
CC(NC(=S)Nc1ccc(F)cc1)c1ccccc1 (configuration not stated)	73.8	-	-	-	-	-	-
